Test results as given in PMC12363949 (bioRxiv, 2025).

Experiments:
[1] = biological target: incorrectly assembled half-Pf20S (immature half proteasome with Ump1) (Plasmodium falciparum) (UniProt Q8I6T3); experiment: cryo-EM structure
Pf20S β5 subunit = experiment: Gel-based competition with activity-based probe Me4BodipyFL-Ahx3Leu3VS, β5 band; assay type: biochemical, Plasmodium falciparum; conditions: preincubation of recombinant Pf20S with inhibitor before probe; denaturing gel
Method in brief: (§1)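 Baculovirus-expressed Pf20S from Sf9 cells, purified by Streptactin affinity and size exclusion, preincubated with test compound. Then 2 μM Me4BodipyFL-Ahx3Leu3VS added, 16 h at room temperature. Samples heated 5 min at 99°C in LDS buffer with 250 μM DTT, run on 12% Bis-Tris gel in MOPS SDS buffer at 120 V. Imaged at 470 nm excitation / 530 nm emission; bands quantified densitometrically.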

Pf20S β2 subunit = experiment: Gel-based competition with activity-based probe Me4BodipyFL-Ahx3Leu3VS, β2 band; assay type: biochemical, Plasmodium falciparum; conditions: preincubation of recombinant Pf20S with inhibitor before probe; denaturing gel
Method in brief: as §1

Pf20S β1 = Pf20S β1 (Plasmodium falciparum, UniProt Q8I0U7+Q8I6T3); experiment: Pf20S β1 subunit activity/inhibition assay, fluorogenic substrate Ac-nPnD-amc; assay type: biochemical
c20S β2 = c20S β2 (Homo sapiens, UniProt P49720+Q99436); experiment: Human c20S β2 inhibition assay, fluorogenic substrate Z-VLR-amc; assay type: biochemical
Pf20S β2 = Pf20S β2 (Plasmodium falciparum, UniProt Q8I261+Q8I6T3); experiment: Pf20S β2 subunit activity/inhibition assay, fluorogenic substrate Z-VLR-amc; assay type: biochemical
Pf20S β5 = Pf20S β5 (Plasmodium falciparum, UniProt A0A5K1K7U1+Q8IJT1); experiment: Pf20S β5 subunit activity/inhibition assay, fluorogenic substrate Ac-FNKL-amc; assay type: biochemical; conditions: 200 nM PA28α
Sequence of Pf20S β5 (Q8IJT1 61-271): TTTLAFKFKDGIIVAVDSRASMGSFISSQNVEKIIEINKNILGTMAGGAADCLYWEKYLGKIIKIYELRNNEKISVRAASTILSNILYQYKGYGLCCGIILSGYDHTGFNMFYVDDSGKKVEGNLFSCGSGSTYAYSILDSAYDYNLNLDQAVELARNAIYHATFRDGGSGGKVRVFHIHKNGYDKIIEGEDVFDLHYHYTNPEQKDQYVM
Sequence of Pf20S β5 (A0A5K1K7U1 29-240): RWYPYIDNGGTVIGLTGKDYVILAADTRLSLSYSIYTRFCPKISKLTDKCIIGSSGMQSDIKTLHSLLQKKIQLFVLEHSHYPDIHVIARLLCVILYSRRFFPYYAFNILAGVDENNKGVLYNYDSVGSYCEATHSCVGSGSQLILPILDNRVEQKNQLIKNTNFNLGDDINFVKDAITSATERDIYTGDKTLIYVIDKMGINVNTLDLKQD
Sequence of Pf20S β5 (Q06323 whole entry partner): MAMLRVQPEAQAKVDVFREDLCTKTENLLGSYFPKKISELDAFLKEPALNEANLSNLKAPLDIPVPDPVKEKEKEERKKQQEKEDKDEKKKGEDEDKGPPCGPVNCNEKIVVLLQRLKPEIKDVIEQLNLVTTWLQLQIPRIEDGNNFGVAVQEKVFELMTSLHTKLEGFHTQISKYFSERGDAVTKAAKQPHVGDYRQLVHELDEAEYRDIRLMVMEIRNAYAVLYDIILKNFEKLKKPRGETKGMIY

Sequence of Pf20S β1 (Q8I0U7 31-282): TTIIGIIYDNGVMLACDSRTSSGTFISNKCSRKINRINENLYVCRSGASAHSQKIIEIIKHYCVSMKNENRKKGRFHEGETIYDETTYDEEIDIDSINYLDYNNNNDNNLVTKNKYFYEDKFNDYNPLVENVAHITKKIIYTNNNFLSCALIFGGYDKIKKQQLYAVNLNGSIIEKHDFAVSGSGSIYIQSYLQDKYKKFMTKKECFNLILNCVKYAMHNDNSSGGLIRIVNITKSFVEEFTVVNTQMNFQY
Sequence of Pf20S β1 (Q8I6T3 42-270): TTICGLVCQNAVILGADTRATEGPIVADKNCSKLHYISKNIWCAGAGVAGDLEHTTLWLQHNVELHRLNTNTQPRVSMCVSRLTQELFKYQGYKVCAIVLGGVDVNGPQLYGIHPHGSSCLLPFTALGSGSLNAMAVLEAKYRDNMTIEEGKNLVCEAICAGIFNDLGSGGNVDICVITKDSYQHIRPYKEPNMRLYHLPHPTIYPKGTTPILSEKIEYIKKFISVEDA
Sequence of Pf20S β1 (Q06323 whole entry partner): as the sequence (Q06323 whole entry partner) above
Sequence of Pf20S β2 (Q8I6T3 42-270): as the sequence (Q8I6T3 42-270) above
Sequence of Pf20S β2 (Q8I261 1-218): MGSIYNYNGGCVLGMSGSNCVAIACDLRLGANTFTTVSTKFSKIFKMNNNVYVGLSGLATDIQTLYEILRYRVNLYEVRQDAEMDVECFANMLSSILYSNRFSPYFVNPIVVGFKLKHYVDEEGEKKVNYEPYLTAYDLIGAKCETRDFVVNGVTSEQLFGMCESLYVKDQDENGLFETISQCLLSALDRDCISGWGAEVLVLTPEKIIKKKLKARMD
Sequence of Pf20S β2 (Q06323 whole entry partner): as the sequence (Q06323 whole entry partner) above

incorrectly assembled half-Pf20S (immature half proteasome with Ump1) (from UniProt Q8I6T3 1-270; Q8IJT1 1-271; Q7K6A9 1-265) (complex)
stoichiometry N [1]: 2

C[C@@]12OC(=O)[C@]1([C@@H](O)[C@@H]1C=CCCC1)NC(=O)[C@@H]2CCCl [Marizomib]
effect on probe labeling of β5 (lower, 23 kDa) band (Pf20S β5 subunit): eliminated the labeling of both bands
effect on probe labeling of β2 (upper, 25 kDa) band (Pf20S β2 subunit): eliminated the labeling of both bands
inhibition of Pf20S-mediated cleavage of Ac-nPnD-amc (β1 activity) (Pf20S β1; time-course, Fig. 3b): inhibited
IC50 (c20S β2): ~0.3 µM

PA28α: human proteasome activator subunit 1 alpha, produced recombinantly in E. coli
increase of Pf20S β2 subunit activity (Pf20S β2; 200 nM PA28α, Z-VLR-amc): 2 fold
increase of Pf20S β1 subunit activity (Pf20S β1; 200 nM PA28α, Ac-nPnD-amc): 4 fold
increase of Pf20S β5 subunit activity (Pf20S β5): 8 fold

Ac-Phe-Arg-Ser-Arg-epoxyketone [FRSR-ek]
inhibition of Pf20S activity with Z-VLR-amc (β2 substrate) (Pf20S β2; Fig. S4): effectively inhibited
